Screening results as filed in PubChem.
Many of the other results were omitted from the sample, so hits are more common in it than they were.
XBP1 UPR activ: activators of adaptive arm of unfolded protein response (XBP1) | activation, % at 20 µM | CHO-XBP1 luciferase reporter, IRE1-XBP1 UPR activation, luminescence; percent of tunicamycin response, DMSO as zero | 0.33% of 330,000 active;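 active = versus positive control, 20 µM dose yields 30% or more activation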
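Material: CHO-XBP1 cells stably carrying IRE1-XBP1-driven luciferase reporter / Amount: 1000 cells per well / Compound: 20 µM, 1% DMSO / Times: 6 h treatment, 37 °C / Detection: luciferase luminescence / Measure: % activation of reporter signal versus tunicamycin and DMSO controls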
UPR CHOP act: apoptotic UPR (CHOP) activation; CHO-CHOP luciferase reporter, luminescence; percent of tunicamycin response over DMSO baseline; activation, % at 10 µM; 0.34% of 330,000 active; AID 449763;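 active = at 10 µM dose, activation of 40% or more, normalized to positive control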
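System: CHO-CHOP luciferase reporter cell line; amount: 500 cells/well; buffer or medium: F12 medium containing 10% fetal bovine serum; incubation: 6 h compound exposure at 37 °C after overnight seeding; measured by: luciferase luminescence after 10 min with Steady-Glo reagent; evaluation: % reporter activation, DMSO baseline versus tunicamycin full activation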
CHOP inhibitor: inhibitors of CHOP induction in ER stress response; inhibition, % at 10 µM; 3.8% of 220,000 active; CHO-K1 CHOP-promoter luciferase, tunicamycin-induced, 15-18 h;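 active = compounds that reduced the stress-induced luciferase reporter signal by more than about 70% of percent inhibition, limit read from the data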
TLR4-MyD88 BLA: blocks binding of human TLR4 to MyD88; inhibition, % at 8.4 µM; 0.18% of 200,000 active; O00206+Q99836; HeLa CL3-4 TLR4/MyD88 BLA complementation, FRET ratio; in the data active = inhibition above about 25%
NOD2-RIPK2 inh: NOD2-RIPK2 protein interaction inhibition | O43353 | CHO BLA complementation NOD2-RIPK2, CCF4 ratio | inhibition, % at 4.98 µM | 0.38% of 360,000 active | AID 624267; in the data active = inhibition above about 21%
TLR9-MyD88 block: inhibitors of human TLR9-MyD88 binding | inhibition, % at 4.98 µM | CHO BLA complementation TLR9-MyD88, CCF4 FRET ratio | 0.21% of 340,000 active | Q9NR96+Q99836 | AID 504734;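 active = inhibition above the mean over all tested compounds plus 3 SD, cut at about 21% in these data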
Target sequence (Q99836 whole entry, looked up): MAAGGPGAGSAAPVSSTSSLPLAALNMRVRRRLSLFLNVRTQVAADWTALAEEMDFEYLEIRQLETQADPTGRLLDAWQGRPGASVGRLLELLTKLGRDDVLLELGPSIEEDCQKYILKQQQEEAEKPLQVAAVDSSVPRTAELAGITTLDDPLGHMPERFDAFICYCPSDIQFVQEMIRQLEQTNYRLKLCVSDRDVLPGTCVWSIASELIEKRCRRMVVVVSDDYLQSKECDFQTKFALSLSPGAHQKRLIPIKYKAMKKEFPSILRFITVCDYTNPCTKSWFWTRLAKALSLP
Target sequence (Q9NR96 whole entry, looked up): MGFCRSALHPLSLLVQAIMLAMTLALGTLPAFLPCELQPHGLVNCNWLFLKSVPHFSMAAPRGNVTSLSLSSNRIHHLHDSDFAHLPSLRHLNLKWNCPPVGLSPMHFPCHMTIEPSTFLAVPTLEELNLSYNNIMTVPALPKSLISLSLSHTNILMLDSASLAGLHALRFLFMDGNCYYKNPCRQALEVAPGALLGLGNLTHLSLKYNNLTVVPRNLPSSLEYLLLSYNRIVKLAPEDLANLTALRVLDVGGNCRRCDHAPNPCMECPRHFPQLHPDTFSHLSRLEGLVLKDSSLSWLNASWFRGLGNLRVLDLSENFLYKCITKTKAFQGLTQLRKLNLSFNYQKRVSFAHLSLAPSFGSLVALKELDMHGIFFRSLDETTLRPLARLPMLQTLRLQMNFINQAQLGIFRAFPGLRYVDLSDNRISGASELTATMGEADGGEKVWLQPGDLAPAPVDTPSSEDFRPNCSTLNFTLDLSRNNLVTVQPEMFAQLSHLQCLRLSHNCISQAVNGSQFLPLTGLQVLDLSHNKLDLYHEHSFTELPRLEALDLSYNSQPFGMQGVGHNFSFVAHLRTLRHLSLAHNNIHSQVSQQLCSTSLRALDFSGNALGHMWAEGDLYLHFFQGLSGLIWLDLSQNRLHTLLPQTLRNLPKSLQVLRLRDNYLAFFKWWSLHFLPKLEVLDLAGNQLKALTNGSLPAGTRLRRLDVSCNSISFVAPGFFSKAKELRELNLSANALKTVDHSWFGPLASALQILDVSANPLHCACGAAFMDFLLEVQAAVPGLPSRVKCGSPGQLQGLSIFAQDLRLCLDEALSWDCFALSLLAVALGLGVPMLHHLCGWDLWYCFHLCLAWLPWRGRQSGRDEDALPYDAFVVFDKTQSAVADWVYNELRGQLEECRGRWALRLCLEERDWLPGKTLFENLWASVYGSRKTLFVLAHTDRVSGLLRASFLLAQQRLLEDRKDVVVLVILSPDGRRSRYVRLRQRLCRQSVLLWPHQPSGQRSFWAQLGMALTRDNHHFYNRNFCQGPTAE
Numbers stand for hits; - = inactive; . = not tested or not shown; ! = not confirmed by another sample.

SMILES	XBP1 UPR activ	UPR CHOP act	CHOP inhibitor	TLR4-MyD88 BLA	NOD2-RIPK2 inh	TLR9-MyD88 block
O=C(Nc1cc(C(F)(F)F)ccc1N1CCOCC1)C1Cc2ccccc2CN1C(=O)c1ccco1 (stereo not drawn)	-	-	71.8	-	-	-
Cc1ccc(NC(=O)Nc2nc(-c3ccc(C)s3)cs2)cc1	-	-	86	-	-	-
CNc1ccc(-c2cccc(C(=O)N3CCOCC3)c2)cn1	.	.	.	.	-	.
Cc1cc(=O)[nH]c(SCC(=O)N2CCCC(C)C2)n1 (stereo not drawn)	-	-	.	.	-	-
NC(N)=N/N=C/c1ccc(OCc2ccccc2)c(OCc2ccccc2)c1	-	62.6	.	.	-	-
COc1cc(/C=N/N=C(N)N)ccc1OCc1ccc(Cl)cc1	-	-	78.1	-	-	-
COc1ccc(CCN2CC(C(=O)N(C)CC(=O)Nc3ccc(F)c(F)c3F)CC2=O)cc1OC (stereo not drawn)	.	.	.	.	-	-
Cc1cccc(C2=NN(c3ccc(Br)cc3)[C@@H](C(=O)N3CCOC3=O)[C@@H]2c2ccc(F)cc2)c1	-	-	-	-	-	-
CCN(CC)CCCNC(=O)c1ccc2c(SCC(=O)O)c3c(nc2c1)CCC3	-	-	-	-	.	.
COc1cccc(-c2nc(-c3ccccc3)nc(N3CCN(C)CC3)c2C#N)c1	-	-	77	-	-	-
CCC[C@H]1NC(=O)[C@H](C)N(C)C(=O)C(C)(C)C(=O)C(C)NC(=O)[C@H](Cc2ccc(OC)cc2)N(C)C(=O)[C@H](C(C)C)N(C)C(=O)CNC(=O)[C@H](CC(C)C)N(C)C(=O)CNC(=O)[C@H]([C@@H](C)CC)OC(=O)[C@H]1C (stereo partly drawn)	-	44	.	.	.	.
CCCCCCOC(=O)Sc1nc2ccccc2o1	-	-	95	-	-	-
O=C1CC=Nc2ccc([N+](=O)[O-])cc21	.	.	.	.	-	-
O=C(Nc1nnc(-c2ccc(Cl)cc2)o1)Nc1ccccc1Cl	-	-	-	-	-	-
Cc1c(Br)c([N+](=O)[O-])nn1CCCC(=O)Nc1sc2c(c1C#N)CCC2	-	-	-	-	-	-
Nc1nc(Nc2ccc(Cl)cc2Cl)nc(C(F)(F)F)n1	-	-	75	-	-	-
COc1ccc(C2CC(O)(c3ccccc3)Oc3c(C)ccc(C)c32)cc1 (stereo not drawn)	-	-	98	.	-	-
Cc1cc(C)cc(NC(=O)Nc2ccc(-n3ccc(C(F)(F)F)n3)cc2)c1	-	-	83	.	-	-
O=c1ccc2ccc(O[C@@H]3O[C@H](CO)[C@@H](O)[C@H](O)[C@H]3O)c(O)c2o1	-	-	.	.	-	-
O=C(Nc1ccc2c(c1)OCCO2)C(c1ccccc1F)n1c(=O)c(-c2ccco2)nc2ccccc21 (stereo not drawn)	.	.	.	.	-	.
CCn1ncc(Br)c1C(=O)Nc1nccs1	-	-	76.9	-	-	-
Cc1oc(-c2ccc3c(c2)OCCO3)cc1C(=O)O	-	-	72	-	-	-
COCCn1c(SCC(=O)Nc2cc(C)on2)nc2ccccc2c1=O	-	-	.	.	-	-
CCN(CC)c1ccc(N/C(N)=N/c2nc(C(F)(F)F)cc(=O)[nH]2)cc1	-	-	73	-	-	-
Cc1c(/C(O)=C2/C(=O)C(=O)N(Cc3cccnc3)C2c2ccccn2)cnn1-c1ccccc1 (stereo not drawn)	-	-	-	-	-	-
SMILES	XBP1 UPR activ	UPR CHOP act	CHOP inhibitor	TLR4-MyD88 BLA	NOD2-RIPK2 inh	TLR9-MyD88 block
C=CCn1c(=NC(=O)c2ccco2)sc2cc(C(=O)OC)ccc21	-	-	80	-	-	-
Fc1ccc(-n2nnc(-c3cnc4ccccc4c3)n2)cc1	-	-	72	-	-	-
COc1ccc(-n2nnnc2CNC(=O)c2ccc3c(c2)OCO3)cc1	-	-	.	.	-	-
CC1=C(C(=O)Nc2ccccc2)C(c2ccc(C)cc2)N=C(Nc2nc3ccccc3o2)N1 (stereo not drawn)	-	74	88	-	-	-
COc1ccc(O)c(/C=N/NC(=O)c2ccc(CSc3nc(C)cc(C)n3)cc2)c1	-	-	71	-	-	-
CCOc1ccc(NC2OCC(O)C(O)C2O)c([N+](=O)[O-])c1 (stereo not drawn)	-	-	-	-	-	-
CCc1ccc2c(c1)NC(=O)C2(C)Cc1ccccc1 (stereo not drawn)	.	.	.	.	-	.
CCOc1ccc(-c2nnc3ccc(SCC(=O)Nc4nc5ccccc5s4)nn23)cc1	-	-	70	-	-	-
N=c1c(-c2nc3ccccc3[nH]2)cc(C(=O)c2cccs2)nn1-c1ccccc1	-	-	-	-	-	-
CCN(CCNC(=O)C1CCN(Cc2nc(-c3ccc(Cl)cc3)oc2C)CC1)c1ccccc1	-	-	85	-	-	-
O=C(/C=C/c1ccccc1)N1CCN(CCN2C(=O)c3cccc4cccc(c34)C2=O)CC1	-	-	-	-	-	-
C=CCn1c(=NC(=O)c2ccco2)sc2cc(C(=O)OCC)ccc21	-	-	84	-	-	-
COc1ccc(CN2C(=O)C(CC(=O)NC(c3ccccc3)c3ccccc3)CC(C(=O)N(C(C)C)C(C)C)=C2C)cc1 (stereo not drawn)	.	.	.	.	-	-
Cc1cc(C)cc(C(=O)NCC(=O)OCC(=O)N2CCCC2)c1	.	.	.	.	-	-
CCCCCCCCCC[n+]1cccc2c3ccccc3ccc21	.	.	106	-	-	-
Cc1ccc(C(=O)N2CCN(Cc3ccc4c(c3)OCO4)CC2)cc1[N+](=O)[O-]	-	-	-	-	-	-
COc1cc(/C=C(/C#N)c2ccc(C)cc2)ccc1Oc1ccc([N+](=O)[O-])cn1	-	-	-	-	-	-
CCC(=O)OCc1c(C(F)(F)F)nn(C)c1Sc1ccc(Cl)cc1	-	-	79	-	-	-
O=C(Nc1nnc(-c2ccc3c(c2)CCCC3)o1)c1ccccc1	-	-	100	-	-	-
COc1cc(/C=N/NC(=O)c2nnn(-c3nonc3N)c2C(C)C)ccc1OCc1ccc(F)cc1	-	-	.	.	-	-
COc1ccc(OCC(=O)O/N=C(\N)Cc2ccc(Cl)cc2Cl)cc1	-	-	81	-	-	-
COc1ccc2nc(N3C(=O)C(O)=C(C(=O)c4ccco4)C3c3ccc(C)o3)sc2c1 (stereo not drawn)	-	-	.	.	-	-
COc1ccc(C2CC(=O)Oc3cc(OC)c(OC)c(OC)c32)cc1 (stereo not drawn)	-	-	.	.	-	-
CCc1ccc(C(=O)COC(=O)C(CCSC)NC(=O)C23CC4CC(CC(C4)C2)C3)cc1 (stereo not drawn)	-	-	-	-	-	-
Cc1ccc2c(c1)SC1=NC(c3ccccc3)(C(F)(F)F)NC(=O)N12 (stereo not drawn)	-	-	70.5	-	.	.
O=C1CCCCCCC1Sc1ccccc1[N+](=O)[O-] (stereo not drawn)	-	-	83	-	-	-
CCc1ccc(NC(=O)c2c(C(=O)Nc3ccccc3)sc3nc(C)cc(=O)n23)cc1	-	-	82	-	-	-
COC(=O)CCC(=O)NC(=S)Nc1ccccc1F	-	-	-	-	-	-
C=CCN1C(=O)/C(=C/c2ccc(-c3ccc(F)cc3)o2)SC1=S	-	-	.	.	-	-
